The nature of series [1]: Cytotoxicity against CHOK1 cells at 100 uM after 72 hrs by CellTiter-Glo luminescence assay. The class given is cell-based, Cricetulus griseus. To be noted: chinese hamster, CHO-K1 cells; read-out: INH. The method in brief: (§1)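 1250 cells per well in serum-free medium (F12 for CHO-K1 and A549, DMEM for M14). Compounds given as 10-point 1:3 serial dilutions from a 300 µM stock, plus a gefitinib control. Incubated 72 h at 37 °C, 5% CO2. CellTiter-Glo added for 15 min at room temperature, then luminescence read. Viability normalized to media-only wells (0%) and 1% DMSO wells (100%). Run in triplicate.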
A general note: Cellular ATP, detected with luciferase, serves as a proxy for viable cell number.

The subject of another series is A549. In words: Cytotoxicity against human A549 cells at 100 uM after 72 hrs by CellTiter-Glo luminescence assay. The class given is functional. To be noted: A549, 72 h. The method in brief: as §1
In series [2] the test system is M14. In words: Cytotoxicity against human M14 cells at 100 uM after 72 hrs by CellTiter-Glo luminescence assay. The note with it: M14, 72 h. Format: functional. In short, it runs like this: as §1
For series [3], the system named is M14. Description: Cytotoxicity against human M14 cells assessed as cell viability after 4 hrs using GF-AFC as substrate by ApoTox-Glo triplex assay. The class given is functional, cell-based. The method in brief:
(§2)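 M14 #5 cells, 1250 per well in serum-free DMEM, pre-incubated 4 h at 37 °C, 5% CO2. Compounds added as 1:3 serial dilutions; incubated 4, 24, 48 and 72 h. Per time point, a reagent containing 400 µM GF-AFC (live-cell protease) and 400 µM bis-AAF-R110 (dead-cell protease) was added for 30 min at 37 °C, then fluorescence was read. Caspase-Glo 3/7 was added next, 30 min at room temperature, then luminescence.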

Series [4] concerns M14. In words: Induction of apoptosis human M14 cells assessed as caspase activity after 4 to 24 hrs using DEVD peptide as substrate by ApoTox-Glo triplex assay. Format: functional, cell-based. In short, it runs like this: (§3)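 M14 cells, 1250 per well, in serum-free DMEM, settled 4 h, then given 1:3 serial dilutions. Ionomycin, terfenadine and panobinostat were the controls. Incubated 4, 24, 48 or 72 h at 37 °C. A reagent containing 400 µM GF-AFC (live-cell protease, ex 400/em 505 nm) and 400 µM bis-AAF-R110 (dead-cell protease, ex 485/em 520 nm) was applied for 30 min at 37 °C. Caspase-Glo 3/7 (DEVD) luminescence was then read after 30 min at room temperature.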

The test system of series [5] is M14. Description: Cytotoxicity against human M14 cells assessed as cell viability after 4 hrs using bis-AAF-R110 as substrate by ApoTox-Glo triplex assay. The class given is functional, cell-based. In short, it runs like this:
as §3

In series [6] the test system is M14. Description: Induction of apoptosis human M14 cells assessed as caspase activity at 100 uM after 4 to 72 hrs using DEVD peptide as substrate by ApoTox-Glo triplex assay. The class given is functional, cell-based. The method in brief: as §2
The subject of series [7] is M14. In words: Cytotoxicity against human M14 cells assessed as cell viability after 24 hrs using GF-AFC as substrate by ApoTox-Glo triplex assay. Format: functional, cell-based. In short, it runs like this: as §3
In series [8] the test system is M14. In words: Induction of apoptosis human M14 cells assessed as caspase activity after 24 to 48 hrs using DEVD peptide as substrate by ApoTox-Glo triplex assay. Format: functional, cell-based. The method in brief: as §3
For series [9], the system named is M14. In words: Cytotoxicity against human M14 cells assessed as cell viability at 100 uM after 4 hrs using bis-AAF-R110 as substrate by ApoTox-Glo triplex assay. Format: functional, cell-based. In short, it runs like this:
as §3

Series [10] deals with M14. Description: Cytotoxicity against human M14 cells assessed as cell viability at 100 uM after 4 hrs using GF-AFC as substrate by ApoTox-Glo triplex assay. The class given is functional, cell-based. In short, it runs like this:
as §3

In series [11] the test system is M14. In words: Induction of apoptosis human M14 cells assessed as caspase activity at 100 uM after 4 hrs using DEVD peptide as substrate by ApoTox-Glo triplex assay. The class given is functional, cell-based. In short, it runs like this:
as §3

We go through seven compounds from ChEMBL document CHEMBL3232843, “Novel pyrrolidine diketopiperazines selectively inhibit melanoma cells via induction of late-onset apoptosis” (J Med Chem, 2014).

The source made the active and inactive calls. No cut-off for these calls is given here.

As usually defined, the inhibition is the relative decrease from the control value, in per cent.

Consider `CCC[C@@H]1CNC(=O)C(=O)N1C[C@@H]1CCCN1C[C@@H](Cc1ccc(O)cc1)N1C[C@@H](Cc2ccc(O)cc2)N(CC(CC)c2ccccc2)C(=O)C1=O` (stereo not given in full), for which, in series [1], the cytotoxicity at 72 h, 100 µM is 59%. For the same compound, the figures for the inhibition at 100 µM in the series with A549 and in the series on M14 [2] were 8% and 14%, respectively.
For `CC(C)(C)c1ccc(C(O)CCCN2CCC(C(O)(c3ccccc3)c3ccccc3)CC2)cc1` (stereo not given), the result in the series on M14 [3], in the series on M14 [4] and in the series with M14 [5] was Active.
With `CCC[C@@H]1CNC(=O)C(=O)N1C[C@@H]1CCCN1C[C@H](Cc1ccc(O)cc1)N1C[C@H](Cc2ccc(O)cc2)N(CC2CCCC2)C(=O)C1=O`, the cytotoxicity at 72 h, 100 µM in series [1] was 7%. Further, the inhibition at 100 µM with A549 was 0%; in the series on M14 [2], 15%.
For `C[C@H](CCC(=O)O)C[C@H](C)C[C@H](C)C(=O)/C=C(\O)[C@H](C)C[C@H](C)C/C=C/[C@@H](C)[C@@H](O)[C@@H](C)[C@@H](O)C[C@@H]1CC[C@@](C)([C@H]2CC[C@@](C)([C@@H](C)O)O2)O1`, in the series with M14 [3], the Activity result was “Dose-dependent effect”. Further, the outcome in the series with M14 [6] was inactive.
As for `Cc1[nH]c2ccccc2c1CCNCc1ccc(/C=C/C(=O)NO)cc1`, in the series with M14 [7], the Activity entry is “Dose-dependent effect”. Further, the outcome with M14 [8] was Active. Also, the outcome with M14 [9], in the series on M14 [10] and in the series on M14 [11] was inactive.
As to `CCC[C@@H]1CNC(=O)C(=O)N1C[C@@H]1CCCN1C[C@@H](Cc1ccc(O)cc1)N1C[C@H](Cc2ccc(O)cc2)N(CC2CCCC2)C(=O)C1=O`, the cytotoxicity at 72 h, 100 µM in series [1] was 19%. Further, the inhibition at 100 µM with A549 was 16%; in the series on M14 [2], 23%.
For the compound `CCC[C@@H]1CNC(=O)C(=O)N1C[C@@H]1CCCN1C[C@H](Cc1ccc(O)cc1)N1C[C@@H](Cc2ccc(O)cc2)N(CC(CC)c2ccccc2)C(=O)C1=O` (stereo not given in full), the cytotoxicity at 72 h, 100 µM in series [1] turned out to be 0%.
